# From PubChem
# The list is not random: actives were taken first. Their share in the collection is about 2.9%.
# Jurkat viability = cytotoxicity toward Jurkat T cells, primary screen, cytotoxicity control, cell-based, Jurkat E6.1, 60K MLSMR library | Jurkat E6.1 viability, ATP luminescence, 48 h | inhibition, % at 4 µM | 1.2% of 56,000 active | AID 463, 2006;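 active = inhibition above the mean inhibition of all tested compounds plus 3 SD, cut at about 28% in these data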
# MT1-MMP txn act = MT1-MMP promoter reporter activation – cell-based, luciferase luminescence, primary screen; HT1080 MT1-MMP promoter luciferase reporter, overnight; active compounds read high; activation factor at 10 µM; 0.16% of 86,000 active; AID 750, 2007;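 active = activation factor of at least 2 for MT1-MMP transcription at 10 µM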
# HEK293 NFkB inh = inhibitors of PMA/ionomycin-induced NF-kB reporter, primary screen, antigen receptor NF-kB inhibitor project, cell-based, HEK-293 luciferase reporter, luminescence; AID 465, 2006; HEK-293 NF-kB luciferase reporter; 0.21% of 62,000 active; inhibition, % at 3 µM;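 active = inhibition above the mean of all tested compounds plus 3 SD, cut at about 40% in these data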;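 also: 0% = stimulated DMSO wells and 100% = 10 µM reference inhibitor 5653914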
#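 Reagent: PMA plus ionomycin mix as NF-kB-activating stimulus. Assay system: NF-kB luciferase reporter HEK-293 cells. Technique: luminescence from luciferase substrate reagent. Incubation: 1 h compound pre-incubation, 16 h PMA/ionomycin at 37 °C. Benchmarks: DMSO only as uninhibited control, 10 µM reference inhibitor as full inhibition. Repeats: tested once.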
# RORa activator = activators of orphan receptor RORA, primary screen, cell-based, luminescence | Nuclear receptor ROR-alpha (Homo sapiens), P35398 | activation, % at 10 µM | CHO-K1 Gal4-RORA LBD luciferase reporter; percent increase over mock-subtracted basal signal | 1.5% of 65,000 active;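 active = activation above the mean of all tested compounds plus 3 SD, cut at about 49% in these data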;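 also: 0% = DMSO-treated RORA cells and 100% = added signal equal to DMSO minus mock-transfected cells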
# Target sequence (P35398 whole entry, looked up, the tested form may be a part): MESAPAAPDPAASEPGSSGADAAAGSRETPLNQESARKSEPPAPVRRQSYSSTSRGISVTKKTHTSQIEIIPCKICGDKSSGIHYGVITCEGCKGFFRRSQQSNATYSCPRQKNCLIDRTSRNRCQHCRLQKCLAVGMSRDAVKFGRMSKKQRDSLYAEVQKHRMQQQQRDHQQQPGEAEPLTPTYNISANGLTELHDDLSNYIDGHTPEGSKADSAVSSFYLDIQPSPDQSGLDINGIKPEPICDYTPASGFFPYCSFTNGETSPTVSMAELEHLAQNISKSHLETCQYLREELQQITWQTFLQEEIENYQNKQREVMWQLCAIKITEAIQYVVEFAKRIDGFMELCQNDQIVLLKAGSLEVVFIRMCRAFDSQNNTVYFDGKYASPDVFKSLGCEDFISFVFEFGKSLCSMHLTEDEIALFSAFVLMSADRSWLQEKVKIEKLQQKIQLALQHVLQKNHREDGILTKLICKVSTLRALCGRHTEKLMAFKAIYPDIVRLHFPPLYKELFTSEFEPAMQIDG
# SF-1 act = activators of human SF-1, primary screen, cell-based, CHO-K1, Gal4-SF-1 LBD, luciferase luminescence; Steroidogenic factor 1 (Homo sapiens), Q13285; CHO-K1 Gal4-SF-1 LBD luciferase reporter; % increase over DMSO SF-1-specific signal; activation, % at 10 µM; 1.9% of 65,000 active; AID 522, 2006;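 active = activation above the mean activation of all tested compounds plus 3 SD, cut at about 50% in these data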
#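 Material: Transient Gal4-SF-1 LBD reporter, CHO-K1 | Input: 4,000 cells/well | Dosing: One dose, 10 µM compound, 1% DMSO | Incubation: 20 h compound treatment, 37 °C | Detection: SteadyLite luciferase luminescence | Evaluation: Percent activation relative to DMSO median and mock-transfected background | Benchmarks: DMSO-treated SF-1-transfected cells as negative, DMSO-treated mock-transfected cells lacking SF-1 as background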
# An asterisk follows results filed as active; x = not tested or not shown.
SMILES,Jurkat viability,MT1-MMP txn act,HEK293 NFkB inh,RORa activator,SF-1 act
Cc1cc2nc3c(c(=O)n2[nH]1)CCCC3,x,1.1,17,-1,15
Cc1ccc(C(=O)Nc2c3c(nn2C(C)(C)C)CS(=O)(=O)C3)cc1C,x,1.1,6,-7,-1
CCNc1nc(N)c(C(=O)c2ccc(Cl)s2)s1,0,1.7,-16,50*,31
O=C(CCn1c(=O)sc2ccccc21)NCCN1CCOCC1,-4,1.1,-2,-4,-6
COc1ccc(-c2noc(-c3ccccc3-c3ccccc3)n2)cc1,x,1.1,x,x,x
CN(C)c1nc(N)nc(CSc2nc3cc(Cl)ccc3o2)n1,0,1.4,-3,16,17
COc1ccc(C(=O)Nc2ccc(-c3ccc(C)o3)cc2)cc1S(=O)(=O)N1CCOCC1,6,1.3,8,-10,19
CN(C)S(=O)(=O)c1ccc(N2CCN(S(=O)(=O)c3ccc(F)cc3)CC2)c(Cl)c1,34*,0.9,26,0,-9
c1ccc(-c2noc(C3CCCCC3)n2)nc1,5,1.1,-19,61*,56*
CCc1cc2c(=O)n(Cc3ccco3)c(SCc3c(C)noc3C)nc2s1,88*,x,22,-2,-7
Clc1ccc(-c2nnc(-c3ccccc3Cl)o2)cc1,-1,1.5,-35,86*,19
COc1ccc(-c2csc(NCc3ccco3)n2)cc1C,5,1.5,-3,49*,80*
Cc1ccc(-c2cc(C(=O)NCc3cccs3)no2)cc1,1,1.3,-8,59*,60*
O=C(Nc1nc(-c2cccs2)cs1)c1ccc(Cl)s1,18,1.4,-1,68*,34
Cc1ccccc1Nc1nn2c(=O)c3ccccc3nc2s1,-8,1.4,-24,43,73*
NC(=O)c1ccsc1NC(=O)c1ccc(S(=O)(=O)N2CCCCC2)cc1,3,1.3,-14,78*,36
CCOC(=O)C(C(C)=O)c1c(Br)c(O)c(O)c2c(C(=O)c3ccc(C)cc3)coc12 (stereo not drawn),61*,1.1,47*,-31,-42
CCOc1ccccc1-n1nnnc1SCC(=O)NC(=O)Nc1ccc2c(c1)OCCO2,x,1,x,x,x
CCOC(=O)C(CC)n1cnc2c(cnn2-c2ccc(Cl)cc2)c1=O (stereo not drawn),-2,1.2,-2,12,18
Cc1nn(-c2ccccn2)c2c1-c1nc(N)ncc1CC2,-7,1.9,0,51*,45
Clc1ccc2nc(N3CCCCC3)[nH]c2c1,6,0.8,-40,14,36
Nc1nc(CN2CCCCCC2)nc(Nc2ccccc2)n1,x,1.1,x,x,x
CN(C(=O)c1ccc2c(=O)n3c(nc2c1)CCCCC3)c1ccccc1,5,1.1,13,-14,-5
O/N=C/c1cn(-c2ccccc2)nc1-c1ccc2c(c1)OCCO2,x,1.4,x,x,x
O=C1CCCc2oc3ccc(O)cc3c21,x,1.2,x,x,x
SMILES,Jurkat viability,MT1-MMP txn act,HEK293 NFkB inh,RORa activator,SF-1 act
c1ccc(CNn2nnnc2-c2ccccc2)cc1,4,1,8,-9,2
NS(=O)(=O)c1ccc(CCNC(=O)c2cccnc2)cc1,4,1.2,10,-15,2
O=C(NCCN1CCOCC1)c1cc(-c2ccccc2)on1,-4,1.2,-12,-1,37
COC(=O)CCS(=O)(=O)c1nc(-c2ccccc2)cc(C(F)(F)F)n1,x,0.9,x,x,x
O=c1oc2ccccc2c(O)c1C=NCc1ccccn1,8,0.9,11,11,17
CCOC(=O)C(C)n1cnc2c(cnn2-c2ccc(Cl)cc2)c1=O (stereo not drawn),-6,1.1,-16,40,70*
CCOC(=O)Cc1cc(=O)n2[nH]c(-c3ccccc3)cc2n1,x,1.3,x,x,x
CN(C(=O)c1ccc(Cl)c(S(=O)(=O)N2CCOCC2)c1)c1ccccc1C(=O)O,1,1.1,12,6,2
CCOc1ccc(Nc2cc(C)nc(N3CCOCC3)n2)cc1,4,1.2,2,-1,6
CSc1nc(NC(C)=O)nc(C)c1Cl,x,1,x,-9,4
CC1N=C2c3ccccc3N=C(SCc3cc(=O)n4ccccc4n3)N2C1=O (stereo not drawn),-7,1.2,17,-14,12
COC(=O)C1C(=O)c2c([nH]c(C(=O)OC3CCCCCC3)c2C)CC1C (stereo not drawn),8,1.3,-6,74*,38
N#Cc1c(N2CCCC2)nc(N)c2c(N)nc(N3CCCC3)cc12,17,1.2,-23,28,50*
O=C(Nc1ccc2c(c1)OCCO2)NC12CC3CC(CC(C3)C1)C2,-6,1.7,-25,77*,75*
CCCCn1cnc2c(cnn2-c2ccc(Cl)cc2)c1=O,-3,1.4,-11,28,65*
COCc1cc(C)nc2sc(C(=O)Nc3nccs3)c(N)c12,-4,1.4,-9,31,92*
Cc1nc(CC(=O)Nc2nc(C(C)(C)C)cs2)cs1,2,1.2,-11,-1,16
CCNc1nc2c(c(=O)n(C)c(=O)n2C)n1Cc1ccc(Cl)cc1,58*,x,15,-48,-54
O=C(OCc1nc2ccccc2s1)C1CCN(C2=NS(=O)(=O)c3ccccc32)CC1,-2,1.6,-2,26,53*
CC1(C)CC(=O)C(C=NCc2ccc3c(c2)OCO3)=C(O)C1,-3,1.3,16,15,11
Oc1c(Cl)cc(Cl)cc1CNc1ccc(Br)cn1,x,1.1,x,-5,20
CCOc1ccc(N2C(=O)c3ccccc3C2O)cc1 (stereo not drawn),-4,1.2,-17,11,69*
COCCn1c(=O)c2c(nc3n2CCN3c2ccc(C)cc2)n(C)c1=O,1,1.2,8,-25,9
c1ccc2nc3c(nc2c1)sc1nc2ccccc2n13,-3,1,10,-13,6
O=C(NCCC1=CCCCC1)c1ccc(CN2CCOCC2)cc1,2,1.6,-24,96*,40
SMILES,Jurkat viability,MT1-MMP txn act,HEK293 NFkB inh,RORa activator,SF-1 act
CCN(CC)S(=O)(=O)c1ccc2oc(C(=O)NCc3ccc(F)cc3)c(C)c2c1,x,1,28,27,12
Cc1ccc(NC(=O)NCCN2C(=O)C3C4C=CC(C4)C3C2=O)cc1 (stereo not drawn),-11,1.4,-33,74*,98*
CCN1C(=O)c2cccc3c(S(=O)(=O)Nc4ccccn4)ccc1c23,12,1.6,40*,-23,-23
Cc1ccc2nc(C)/c(=N\O)c(C)nc2c1,x,1.4,x,x,x
N#Cc1nc(COc2ccccc2F)oc1N1CCCCCC1,-2,2.2*,11,34,14
COc1nc(C)ccc1-c1noc(-c2ccncc2)n1,-1,1.5,-15,31,64*
